In the RNAGym collection of RNA variant scans (doi:10.1126/science.aae0568):
This sample holds only a part of the variants without activity.

B1: tRNA (parent)
chain: GUUCCGUUGGCGUAAUGGUAACGCGUCUCCCUCCUAAGGAGAAGACUGCGGGUUCGAGUCCCGUACGGAACG

Variants of: B1
Assay: yeast fitness relative to wild type (ratio to wild type); higher = fitter; tRNA-Arg(CCU), competitive growth, 37 C, YPD
Method in brief: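 Variants of the tRNA-Arg(CCU) gene were chemically synthesised with a 3% per-site mutation rate across 69 sites and placed at the native genomic locus in Saccharomyces cerevisiae. Six parallel replicates of the pooled strains were competed in YPD at 37°C for 24 hours, and gene amplicons from the start and end populations were read by 100-nucleotide paired-end sequencing. Darwinian fitness relative to wild type was derived from changes in genotype frequencies. Genotypes required ≥ 100 starting reads, and estimates < 0.5 were set to 0.5.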

First: GUUCCGUUGGCGUAAUGGUAAGGCGUCUCACUCCUAAGGAGAAGACUGCGGGUUCGAGUCUCGUACGGAACG [C22G C30A C61U]
Second: GUUCCGUUGGCGUAAUGGUAAGGCGUCUCCUUCCUAAGGAGAAGACUGCGGGUUCGAGUCCUGUUCGGAACG [C22G C31U C62U A65U]
The yeast fitness of the first is higher: 0.545 for the first, at most 0.5 for the second.

Compared with GUUCCGUUGGCGUAAUGGUAAGGCGUCUCGCUCCUAAGGAGAAGACUGCGGGUUAGAGUCCCGCACGGAACG [C22G C30G C55A U64C], GUUCCGUUGGCGUAAUGGUAAGGCGUCUCACUCCUAAGGAGAAGACUGCGGGUUCGAGUCCCGUAAGGAACG [C22G C30A C66A] is lower in yeast fitness: 0.581 for the first, at most 0.5 for the second.

GUUCCGUUGGCGUAAUGGUAAGGCGUCUCCCUCCUAAGGAGAAGACUGCGGGUUCGAGUGCUGUACGGAACG [C22G C60G C62U] and GUUCCGUUGGCGUAAUGGUAAGGCGUCUCCCUCCUAAGGAGAAGACUGCGGGUUCGAGUGCCGUAAGGAACG [C22G C60G C66A] cannot be ordered by yeast fitness: at most 0.5 for the first, at most 0.5 for the second.

First: GUUCCGUUGGCGUAAUGGUAAGGCGUCUCCCUCAUAAGGAGAAGACUGAGGGUUCGAGUCCCGUACGGAACG [C22G C34A C49A]
Second: GUUCCGUUGGCGUAAUGGUAAGGCGUCUCCCUUCUAAGGUGAAGACUGCGGGUUCGAGACCCGUACGGAACG [C22G C33U A40U U59A]
The yeast fitness of the first is higher: 0.818 for the first, 0.514 for the second.

First: GUUCCGUUGGCGUAAUGGUAAGGCGUCUCCCUCCUAAGGAGAAGACUGCGGGUUCGAGUCACGUACGGAACG [C22G C61A]
Second: GUUCCGUUGGCGUAAUGGUAAGGCGUCUCCCUCCUAAGGAGAAGACUGCGGGUUCGAGUCUCGUACGGAACG [C22G C61U]
The yeast fitness of the first is lower: 0.623 for the first, 0.841 for the second.

Compared with GUUCCGUUGGCGUAAUGGUAAGGCGUCUUCCUCCUAAGGAGAAGACUGCGGGUUCGAGUCCCGUACGGAACG [C22G C29U], GUUCCGUUGGCGUAAUGGUAAGACGUCUCGCUCCUAAGGAGAAGACUGCGGGUUCGAGUCCCGUCCGGAACG [C22G G23A C30G A65C] is lower in yeast fitness: 0.838 for the first, 0.535 for the second.

Going from GUUCCGUUGGCGUAAUGGUAAGGCGUCUCCCUCCUAAGGAGAAGACUGGGGGUUCGAGUCCCGUACGGUACG [C22G C49G A69U] to GUUCCGUUGGCGUAAUGGUAAGGCGUCUCGCUCCUAAGGAGAAGACUGCGGGUUCGAGACCCGUACGGAACG [C22G C30G U59A], the yeast fitness falls from 0.634 to at most 0.5.

Compared with GUUCCGUUGGCGUAAUGGUAAGGCGUCUCCCUCCUAAGGAGAAGAAUGCGGGUUCGAGUCCUGUACGGAACG [C22G C46A C62U], GUUCCGUUGGCGUAAUGGUAAGGCGUCUCCCUCCUAAGGAGAAGACUGUGGGUUCGAGUCACGUACGGAACG [C22G C49U C61A] is lower in yeast fitness: 1.04 for the first, 0.69 for the second.

Compared with GUUCCGUUGGCGUAAUGGUAAGGCGUCUCCCUCCUAAGGAGAAGAUUGCGGGUUCGAGUCCCGUAGGGAACG [C22G C46U C66G], GUUCCGUUGGCGUAAUGGUAAGGCGUCUCCCUCUUAAGGAGAAGAAUGCGGGUUCGAGUCCUGUACGGAACG [C22G C34U C46A C62U] is higher in yeast fitness: at most 0.5 for the first, 0.611 for the second.

Compared with GUUCCGUUGGCGUAAUGGUAAGGCGUCUCCCUACUCAGGAGAGGACUGCGGGUUGGAGUCCCGUACGGAACG [C22G C33A A36C A43G C55G], GUUCCGUUGGCGUAAUGGUAAGGCGUCUCCCUCGUAAGGAGAAGACUGCGGGUUCGAGUCCCGUACGGACCG [C22G C34G A70C] is higher in yeast fitness: 0.595 for the first, 0.608 for the second.

Compared with GUUCCGUUGGCGUAAUGGUAAGGCGUCUCCGUCCUGAGGAGAAGACUGCGGGUUCGAGUCCCGUACGGAACG [C22G C31G A36G], GUUCCGUUGGCGUAAUGGUAAGGCGUCUCCCUCCUAAGGAGAAGACUGCGGGUUGGAGUCCCCUACGGAACG [C22G C55G G63C] is lower in yeast fitness: 0.646 for the first, 0.572 for the second.

GUUCCGUUGGCGUAAUGGUAAGGCGUCUCGCUCCUAAGGAGAAGACCGCGGGUCCGAGUCCCGUACGGAACG [C22G C30G U47C U54C] and GUUCCGUUGGCGUAAUGGUAAGGCGUCUCGCUCCUAAGGAGAAGACCGCGGGUUCGAGUCCCGUACGGAUCG [C22G C30G U47C A70U] cannot be ordered by yeast fitness: at most 0.5 for the first, at most 0.5 for the second.

Compared with GUUCCGUUGGCGUAAUGGUAAGGCGUCUCACUCCUAAGGAGAAGACUGAGGGUUCGAGUCCCGUACGGUACG [C22G C30A C49A A69U], GUUCCGUUGGCGUAAUGGUAAGGCGUCUCCCUCCUAAGGAGAAGACUGAGGGUUCCACUGCCGUACGGAACG [C22G C49A G56C G58C C60G] is higher in yeast fitness: at most 0.5 for the first, 0.605 for the second.

GUUCCGUUGGCGUAAUGGUAAGGCGUCUCCAUCCUAAGGAGAGGACUGCGGGUUCGCGUCCCGUUCGGAACG [C22G C31A A43G A57C A65U] and GUUCCGUUGGCGUAAUGGUAAGGCGUCUCCCUCUUAAGGAGAAGACUGCGGGUUCGAGUCCCGUAUGGAACG [C22G C34U C66U] cannot be ordered by yeast fitness: at most 0.5 for the first, at most 0.5 for the second.

Going from GUUCCGUUGGCGUAAUGGUAAGGCGUCUUCAUCCUAAGGAGAAGACUGCGGGUUCGAGUCCCGUGCGGAACG [C22G C29U C31A A65G] to GUUCCGUUGGCGUAAUGGUAAGGCGUCUCUCUCCUAGGGAGAUGACUGCGGGUUCGAGUCCCGUACGGAACG [C22G C30U A37G A43U], the yeast fitness rises from at most 0.5 to 0.549.

Compared with GUUCCGUUGGCGUAAUGGUAAGGCGUCUCACUCCUAAGGAGAAGGCUGCGGGUUCGAGUCCCGUACGGAACG [C22G C30A A45G], GUUCCGUUGGCGUAAUGGUAAGGCGUCUCCAUCCUGAGGAGAAGACUGGGGGUUCGAGUCCCCUACGGUACG [C22G C31A A36G C49G G63C A69U] is higher in yeast fitness: at most 0.5 for the first, 0.543 for the second.

Going from GUUCCGUUGGCGUAAUGGUAAGGCGUCUCCCUCCUAAGGAGAAGACUGAGGGUUCGAGUCCCGUACGGAACG [C22G C49A] to GUUCCGUUGGCGUAAUGGUAAGGCGUCUCCCUCCUAAGGAGAAGACUGUGGGUUCGAGUCCCGUACGGAACG [C22G C49U], the yeast fitness rises from 0.682 to 0.986.

Going from GUUCCGUUGGCGUAAUGGUAAGGCGUCUCCCUCCUAAGGAGAAGACUGGGGGUUCGAGUCCCGUACGGAACG [C22G C49G] to GUUCCGUUGGCGUAAUGGUAAGGCGUCUCCCUACUCAGGAGAUGACUGCGGGUUGGAGUCCCGUACGGAACG [C22G C33A A36C A43U C55G], the yeast fitness falls from 0.664 to at most 0.5.

First: GUUCCGUUGGCGUAAUGGUAAGGCGUCUCCCUCCUAAGGAGAAGACUGCGGGUUCGAGUCCUGUACGGAACG [C22G C62U]
Second: GUUCCGUUGGCGUAAUGGUAAGGCGUCUCCGUCCUAAGGAGAAGACUGCGGGUUCGCGUCCCGUACGGCACG [C22G C31G A57C A69C]
The yeast fitness of the first is higher: 0.879 for the first, at most 0.5 for the second.
